Experimental data pooled from the literature.
Lines come from different studies, so protocols differ.
Target: Discoidin domain-containing receptor 2 (DDR2, Homo sapiens, UniProt Q16832)
Residues used in one study (Q16832 22-855): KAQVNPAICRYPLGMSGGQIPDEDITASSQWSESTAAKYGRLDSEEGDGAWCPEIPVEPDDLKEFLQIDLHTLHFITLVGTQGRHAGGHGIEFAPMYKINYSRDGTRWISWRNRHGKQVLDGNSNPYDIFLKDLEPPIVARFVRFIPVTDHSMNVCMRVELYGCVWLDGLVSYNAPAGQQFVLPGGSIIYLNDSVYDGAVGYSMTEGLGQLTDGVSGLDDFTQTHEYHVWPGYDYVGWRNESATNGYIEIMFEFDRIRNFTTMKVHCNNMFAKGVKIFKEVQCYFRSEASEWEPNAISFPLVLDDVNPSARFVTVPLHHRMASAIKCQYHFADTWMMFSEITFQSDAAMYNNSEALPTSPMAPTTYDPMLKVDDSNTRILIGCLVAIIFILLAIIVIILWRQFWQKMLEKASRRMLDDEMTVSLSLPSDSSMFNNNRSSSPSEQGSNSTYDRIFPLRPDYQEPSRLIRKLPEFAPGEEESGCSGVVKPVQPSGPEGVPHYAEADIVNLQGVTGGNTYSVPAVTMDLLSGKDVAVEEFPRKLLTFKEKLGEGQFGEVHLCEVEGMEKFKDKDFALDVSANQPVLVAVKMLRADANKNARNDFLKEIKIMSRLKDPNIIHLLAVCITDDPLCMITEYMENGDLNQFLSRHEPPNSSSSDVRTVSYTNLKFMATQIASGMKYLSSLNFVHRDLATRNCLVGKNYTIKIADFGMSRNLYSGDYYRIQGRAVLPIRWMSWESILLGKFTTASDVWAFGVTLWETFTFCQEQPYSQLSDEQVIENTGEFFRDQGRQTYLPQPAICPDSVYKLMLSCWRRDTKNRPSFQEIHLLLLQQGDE

For O=C(Nc1cnn(-c2csc(C(=O)NC3COC3)c2)c1)Nc1ccccc1Cl, the remaining activity was 99.8% (enzyme activity, inhibitor; 5 µM).
For CS(=O)(=O)N1CCCC(NC(=O)[C@H](CCC2CCCCC2)NC(=O)c2ccc(CNC(=O)c3cnc4ccccn34)cc2)C1 (stereo partly drawn), the remaining binding was 0% (cell-free assay, competition with immobilised ligand; 0.1 µM).
O=C1NC(=O)c2cc(Nc3ccc(F)cc3)c(Nc3ccc(F)cc3)cc21 has a remaining signal of 99.6% (cell-free assay; 0.5 µM).
With CC(C)(C)c1nc2c(s1)c1nc(N)ncc1c1ccc(NS(=O)(=O)c3c(F)cccc3F)c(F)c12 the remaining activity was 69% (enzyme activity, inhibitor, radiometric; 1 µM).
For COc1cc(/C=C/C(=O)CC(=O)/C=C/c2ccc(O)c(OC)c2)ccc1O, the activity vs control was 109% (enzyme activity, inhibitor; 1 µM).
O=C(NC[C@@H]1[C@H]2CN(C(=O)OCc3cc(C(F)(F)F)cc(C(F)(F)F)c3)C[C@@H]12)c1ccc2[nH]nnc2c1 has a remaining binding of 82% (cell-free assay, competition with immobilised ligand; 1 µM).
Cc1ccc(C(=O)Nc2ccc(CN3CCN(C)CC3)c(C(F)(F)F)c2)cc1C#Cc1cnc2cccnn12 has a remaining signal of 0.3% (cell-free assay; 23.5 nM).
For O=C1Nc2ccc(Cl)cc2C1=Cc1cc(Cl)c(O)c(Cl)c1, the remaining signal was 85.8% (cell-free assay; 0.5 µM).
The remaining binding of O=C(NCc1ncc(C(F)(F)F)cc1Cl)c1ccc2c(c1)C1(CCS(=O)(=O)CC1)[C@H](C1CC1)N2S(=O)(=O)c1ccc(F)cc1 is reported as 78% (cell-free assay, competition with immobilised ligand; 1 µM).
With Cc1ccc(Nc2nccc(N(C)c3ccc4c(C)n(C)nc4c3)n2)cc1S(N)(=O)=O the remaining signal was 36.2% (cell-free assay; 0.5 µM).
For COc1cc(Nc2cnc(C#N)c(O[C@H](C)CN(C)C)n2)ncc1-c1cnn(C)c1, the remaining activity was 95% (enzyme activity, inhibitor, radiometric; 1 µM).
CCCS(=O)(=O)Nc1ccc(F)c(C(=O)c2c[nH]c3ncc(-c4ccc(Cl)cc4)cc23)c1F gave an inhibition of under 10% (enzyme activity, inhibitor; 1 µM).
CNC(=O)c1cc(Oc2ccc(NC(=O)Nc3ccc(Cl)c(C(F)(F)F)c3)cc2)ccn1 has an inhibition of 111% (enzyme activity, inhibitor; 10 µM).
The remaining activity of CCN(CC)CCNC(=O)c1c(C)[nH]c(/C=C2\C(=O)Nc3ccc(F)cc32)c1C is reported as 101% (enzyme activity, inhibitor; 0.1 µM).
For CCN(CC)c1ccc(C2=NNC(=O)CC2C)cc1[N+](=O)[O-] (stereo not drawn), the remaining activity was 100% (enzyme activity, inhibitor; 10 µM).
Cc1cc(NC(=O)c2cccc3cc(-c4cccc5[nH]nc(N)c45)ccc23)ccc1F gave an activity vs control of 60% (enzyme activity, inhibitor; 0.1 µM).
With CO[C@H]1CC[C@H](CNc2ccc(S(=O)(=O)NC(=O)c3ccc(N4CCN(CC5=C(c6ccc(Cl)cc6)CC(C)(C)CC5)CC4)cc3Oc3cnc4[nH]ccc4c3)cc2[N+](=O)[O-])CC1 the remaining binding was 100% (cell-free assay, competition with immobilised ligand; 1 µM).
The remaining activity of Cc1[nH]c(/C=C2\C(=O)Nc3ccc(F)cc32)c(C)c1C(=O)N[C@H]1CCN(C(=O)N(C)C)C1 is reported as 113% (enzyme activity, inhibitor; 0.1 µM).
With Cc1noc([C@H]2C[C@@H](c3ccc(C(F)(F)F)cc3)CN(C(=O)N3CCS(=O)(=O)C3)C2)n1 the remaining binding was 74% (cell-free assay, competition with immobilised ligand; 1 µM).
With CC/C(=N\NC(=O)NCc1cccc(O)c1)c1ccc(O)c(C)c1O the inhibition was 0.1% (enzyme activity, inhibitor; 0.1 µM).
CS(=O)(=O)c1cc(C2(NC(=O)c3cncc4c3cnn4-c3ccc(F)cc3)CC2)ccn1 gave a remaining binding of 100% (cell-free assay, competition with immobilised ligand; 1 µM).
CC(C)(O)[C@H]1CC[C@H](Nc2ccc3ncc(-c4cccc(C(F)(F)F)c4)n3n2)CC1 has a remaining activity of 49.5% (enzyme activity, inhibitor; 1 µM).
CN(C)c1ncnc(-c2ccc3nc(Nc4cc(CN5CCN(C(=O)CC(F)(F)F)CC5)ccn4)[nH]c3c2)c1Cl gave a remaining binding of 71% (cell-free assay, competition with immobilised ligand; 1 µM).
The inhibition of CCN(CC)CCNC(=O)c1c(C)[nH]c(/C=C2\C(=O)Nc3ccc(F)cc32)c1C is reported as -8% (enzyme activity, inhibitor; 0.3 µM).
